{
  "source": "paper PMC12848671",
  "about": "(Chemical & Biomedical Imaging, 2025)",
  "key": {"[1]": {"experiment": "Chemical stability by analytical HPLC", "format": "physicochemical", "settings": "1 mg/mL, 37 °C, 24 h", "procedure,_shortened": "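For acid stability, test peptide at 1 mg/mL in diluted HCl (pH 2), held at 37 °C for up to 24 h. Purity by analytical HPLC on a C18 column: A = acetonitrile/0.1% TFA, B = water/0.1% TFA, 65-40-0% B over 0-20-20.1 min, 1 mL/min, room temperature.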"}, "[2]": {"system": "HEK293-hACE2 cells", "settings": "36 h"}, "[3]": {"system": "HEK293-hACE2 cells", "settings": "even at a concentration of 36.27 μM; 36 h"}, "[4]": {"experiment": "Radiochemical stability in 0.01 M PBS", "format": "physicochemical", "settings": "radio-TLC, mean ± SD"}, "[5]": {"experiment": "Radiochemical stability in 10% FBS", "format": "in vitro ADME", "settings": "radio-TLC, mean ± SD"}, "[6]": {"system": "wild-type C57BL/6 mice", "experiment": "68Ga-DOTA-Omi-X PET/CT, wild-type mice", "format": "in vivo, mouse", "settings": "3.7 MBq i.v., PET 2 h P.I."}, "[7]": {"system": "HEK293-hACE2 cells", "format": "cell-based, human", "settings": "2 × 10^6 cells/mL, 0.5 mL, γ-counter, mean ± SD, three repetitions"}, "[8]": {"system": "K18-hACE2 mice", "experiment": "125I-based SPECT/CT in vivo distribution, K18-hACE2 mice", "set-up": "species or system mouse", "procedure,_shortened": "(§1)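 Male mice, 4 months old, n = 5 per strain, anaesthetised with isoflurane (1.5%–2% induction, 1%–1.5% maintenance). Each got 3.28 ± 0.42 MBq of the 125I-labelled test peptide via the lateral tail vein. SPECT (35 keV, MLEM, 28 min) at 1 and 6 h post-injection, followed by CT. Manual 3D ROIs gave uptake (counts/mm3) in heart, lungs, liver and GI tract.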"}, "[9]": {"system": "C57BL/6 mice", "experiment": "125I-based SPECT/CT in vivo distribution, wild-type mice", "set-up": "species or system mouse", "settings": "WT C57BL/6 mice, i.v., by 6 h P.I.", "procedure,_shortened": "as §1"}},
  "note": "Read-outs that look alike come from different tables or passages of the source. Ends that are not written are not given here. * marks the point of attachment. 125I = [125I]*",
  "data": [
    {"compound": "CC(C)C[C@H](NC(=O)[C@H](CC(C)C)NC(=O)[C@H](CCC(=O)O)NC(=O)[C@H](Cc1ccccc1)NC(=O)[C@H](CO)NC(=O)[C@H](CC(C)C)NC(=O)[C@@H](NC(=O)[C@@H](NC(=O)[C@@H](NC(=O)[C@H](CCCNC(=N)N)NC(=O)[C@H](Cc1ccc(O)cc1)NC(=O)[C@@H]1CCCN1C(=O)[C@H](CCC(N)=O)NC(=O)[C@@H](N)Cc1c[nH]cn1)C(C)C)C(C)C)C(C)C)C(=O)N[C@@H](Cc1c[nH]cn1)C(=O)O", "note": "[Omi-X]", "values": [
      {"measurement": "chemical stability of the peptide sequence", "setting": "[1]; diluted HCl (pH = 2), analytical HPLC C18", "result": "chemically stable"},
      {"measurement": "chemical stability of the peptide sequence", "setting": "[1]; weakly acidic environment: diluted HCl (pH = 2), analytical HPLC", "result": "> 95", "unit": "%"},
      {"measurement": "cell-division rate (CFDA SE)", "setting": "[2]; 54.410 μM (100 μg/mL)", "result": "slightly inhibited"},
      {"measurement": "cell-division rate (CFDA SE)", "setting": "[2]; low-dose 0.544 μM (1 μg/mL)", "result": "no significant difference"},
      {"measurement": "cell-division rate (CFDA SE)", "setting": "[2]; medium-dose 5.441 μM (10 μg/mL)", "result": "no significant difference"},
      {"measurement": "effect on cell cycle distribution", "setting": "[3]", "result": "no significant effect"}
    ]},
    {"compound": "CC(C)C[C@H](NC(=O)[C@H](CC(C)C)NC(=O)[C@H](CCC(=O)O)NC(=O)[C@H](Cc1ccccc1)NC(=O)[C@H](CO)NC(=O)[C@H](CC(C)C)NC(=O)[C@@H](NC(=O)[C@@H](NC(=O)[C@@H](NC(=O)[C@H](CCCNC(=N)N)NC(=O)[C@H](Cc1ccc(O)cc1)NC(=O)[C@@H]1CCCN1C(=O)[C@H](CCC(N)=O)NC(=O)[C@H](Cc1c[nH]cn1)NC(=O)CN1CCN(CC(=O)O)CCN(CC(=O)O)CCN(CC(=O)O)CC1)C(C)C)C(C)C)C(C)C)C(=O)N[C@@H](Cc1c[nH]cn1)C(=O)O", "note": "[^68Ga-DOTA-Omi-X, metal not drawn]", "values": [
      {"measurement": "radiochemical stability (4 h) in 0.01 M PBS", "setting": "[4]", "result": "96.10 ± 0.75", "unit": "%"},
      {"measurement": "radiochemical stability (4 h) in 10% FBS", "setting": "[5]", "result": "94.10 ± 1.55", "unit": "%"},
      {"measurement": "ACE2-specific targeting", "setting": "[6]", "result": "did not appear to show significant ACE2-specific targeting"}
    ]},
    {"compound": "TVCGPKKSTNLVKNK [Omi-B]", "values": [
      {"measurement": "radioactive uptake rate in HEK293-hACE2 cells (ACE2-binding rate)", "setting": "[7]", "result": "15.04% ± 2.98%"}
    ]},
    {"compound": "^125I-Omi-X: 125I-labeled Omi-X for SPECT imaging (HQPY(125I)RVVVLSFELLH)", "values": [
      {"measurement": "clearance from circulation", "setting": "[8]; i.v. tail vein, SPECT/CT 1 h P.I.", "result": "rapidly cleared from circulation"},
      {"measurement": "excretion of unbound tracer", "setting": "[8]; i.v., SPECT/CT", "result": "primarily excreted through the urinary system"},
      {"measurement": "organ accumulation", "setting": "[8]; i.v., SPECT/CT 1 h P.I.", "result": "notably accumulated in the organs highly expressing ACE2, including the lung, heart, liver, and spleen"},
      {"measurement": "uptake in RAAS-related organs", "setting": "[9]", "result": "greatly reduced"}
    ]}
  ]
}
